Measured values from ChEMBL document CHEMBL1932990, “Synthesis and antifungal activity of 6,7-bis(arylthio)-quinazoline-5,8-diones and furo[2,3-f]quinazolin-5-ols” (2012).
In brackets after ≈: the same amount, converted by molar mass.

Key:
Format in all cases: functional
Pichia kudriavzevii = assay: Antifungal activity against Candida krusei Berkout KCCM 11655 after 1 day by twofold broth dilution method; settings: Berkout KCCM 11655, 24 h
Procedure, shortened: (§1)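 Two-fold broth dilution in modified Sabouraud dextrose broth. Inoculum about 1 × 10⁵ cells/mL. Test agents at final concentrations from 0.2 to 50.0. Incubated at 37 °C, and MIC read after 1 day. Fluconazole and 5-fluorocytosine served as standard agents.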

Candida tropicalis = assay: Antifungal activity against Candida tropicalis Berkout KCCM 50662 after 1 day by twofold broth dilution method; settings: Berkout KCCM 50662, 24 h; procedure, shortened: as §1
Aspergillus niger = assay: Antifungal activity against Aspergillus niger KCTC 1231 after 2 days by twofold broth dilution method; settings: KCTC 1231, 48 h
Procedure, shortened: (§2)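 Two-fold broth dilution in modified Sabouraud dextrose broth. Inoculum about 1 × 10⁵ cells/mL. Test agents at final concentrations from 0.2 to 50.0. Incubated at 37 °C, and MIC read after 2 days. Fluconazole and 5-fluorocytosine served as standard agents.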

Candida albicans = assay: Antifungal activity against Candida albicans Berkout KCCM 50235 after 1 day by twofold broth dilution method; settings: Berkout KCCM 50235, 24 h; procedure, shortened: as §1
Aspergillus flavus = assay: Antifungal activity against Aspergillus flavus KCCM 11899 after 2 days by twofold broth dilution method; settings: KCCM 11899, 48 h; procedure, shortened: as §2
Cryptococcus neoformans = assay: Antifungal activity against Cryptococcus neoformans KCCM 50564 after 1 day by twofold broth dilution method; settings: KCCM 50564, 24 h; procedure, shortened: as §1

Row | Structure (SMILES) | MIC (Pichia kudriavzevii) [µg/mL] | MIC (Candida tropicalis) [µg/mL] | MIC (Aspergillus niger) [µg/mL] | MIC (Candida albicans) [µg/mL] | MIC (Aspergillus flavus) [µg/mL] | MIC (Cryptococcus neoformans) [µg/mL]
1 | CCOC(=O)c1c(N)oc2c1c(Sc1cccc(Cl)c1)c(O)c1ncncc12 | 50 (≈ 120 µM) | 25 (≈ 60.1 µM) | 25 (≈ 60.1 µM) | 50 (≈ 120 µM) | 12.5 (≈ 30.1 µM) | 12.5 (≈ 30.1 µM)
2 | CCOC(=O)c1c(N)oc2c1c(Sc1ccc(OC)cc1)c(O)c1ncncc12 | 50 (≈ 122 µM) | 25 (≈ 60.8 µM) | 12.5 (≈ 30.4 µM) | 12.5 (≈ 30.4 µM) | 12.5 (≈ 30.4 µM) | 12.5 (≈ 30.4 µM)
3 | CCSC1=C(SCC)C(=O)c2ncncc2C1=O | 6.3 (≈ 22.5 µM) | 12.5 (≈ 44.6 µM) | 3.2 (≈ 11.4 µM) | 12.5 (≈ 44.6 µM) | 6.3 (≈ 22.5 µM) | 6.3 (≈ 22.5 µM)
4 | O=C1C(Sc2ccc(Br)cc2)=C(Sc2ccc(Br)cc2)C(=O)c2ncncc21 | 6.3 (≈ 11.8 µM) | 50 (≈ 93.6 µM) | 3.2 (≈ 5.99 µM) | 6.3 (≈ 11.8 µM) | 6.3 (≈ 11.8 µM) | 12.5 (≈ 23.4 µM)
5 | CCOC(=O)c1c(N)oc2c1c(SCC)c(O)c1ncncc12 | 25 (≈ 75 µM) | 25 (≈ 75 µM) | 3.2 (≈ 9.6 µM) | 50 (≈ 150 µM) | 6.3 (≈ 18.9 µM) | 12.5 (≈ 37.5 µM)
6 | Cc1ccc(SC2=C(Sc3ccc(C)cc3)C(=O)c3ncncc3C2=O)cc1 | 6.3 (≈ 15.6 µM) | 6.3 (≈ 15.6 µM) | 3.2 (≈ 7.91 µM) | 12.5 (≈ 30.9 µM) | 3.2 (≈ 7.91 µM) | 50 (≈ 124 µM)
7 | O=C1C(SCCO)=C(SCCO)C(=O)c2ncncc21 | 12.5 (≈ 40 µM) | > 50 | 25 (≈ 80 µM) | 25 (≈ 80 µM) | 25 (≈ 80 µM) | 6.3 (≈ 20.2 µM)
8 | O=C1C(Sc2ccc(F)c(F)c2)=C(Sc2ccc(F)c(F)c2)C(=O)c2ncncc21 | 12.5 (≈ 27.9 µM) | 6.3 (≈ 14 µM) | 12.5 (≈ 27.9 µM) | 12.5 (≈ 27.9 µM) | 1.6 (≈ 3.57 µM) | 6.3 (≈ 14 µM)
9 | CCOC(=O)c1c(N)oc2c1c(Sc1ccc(C)cc1)c(O)c1ncncc12 | 6.3 (≈ 15.9 µM) | 6.3 (≈ 15.9 µM) | 6.3 (≈ 15.9 µM) | 3.2 (≈ 8.09 µM) | 6.3 (≈ 15.9 µM) | 3.2 (≈ 8.09 µM)
10 | CCOC(=O)c1c(N)oc2c1c(Sc1ccc(F)c(F)c1)c(O)c1ncncc12 | 6.3 (≈ 15.1 µM) | 3.2 (≈ 7.67 µM) | 12.5 (≈ 29.9 µM) | 3.2 (≈ 7.67 µM) | 3.2 (≈ 7.67 µM) | 6.3 (≈ 15.1 µM)
11 | O=C1C(Sc2cccc(F)c2)=C(Sc2cccc(F)c2)C(=O)c2ncncc21 | 12.5 (≈ 30.3 µM) | 25 (≈ 60.6 µM) | 25 (≈ 60.6 µM) | 6.3 (≈ 15.3 µM) | 25 (≈ 60.6 µM) | 1.6 (≈ 3.88 µM)
12 | COc1ccc(OC)c2ncncc12 | 50 (≈ 263 µM) | > 50 | 25 (≈ 131 µM) | > 50 | 50 (≈ 263 µM) | 50 (≈ 263 µM)
13 | Nc1nc(=O)[nH]cc1F [FLUCYTOSINE] | 6.3 (≈ 48.8 µM) | 3.2 (≈ 24.8 µM) | 6.3 (≈ 48.8 µM) | 3.2 (≈ 24.8 µM) | 6.3 (≈ 48.8 µM) | 12.5 (≈ 96.8 µM)
14 | O=C1C(Sc2ccc(O)cc2)=C(Sc2ccc(O)cc2)C(=O)c2ncncc21 | 25 (≈ 61.2 µM) | 3.2 (≈ 7.83 µM) | 25 (≈ 61.2 µM) | 3.2 (≈ 7.83 µM) | 12.5 (≈ 30.6 µM) | 12.5 (≈ 30.6 µM)
15 | Cc1ccc(SC2=C(Sc3ccc(C)c(C)c3)C(=O)c3ncncc3C2=O)cc1C | 12.5 (≈ 28.9 µM) | 12.5 (≈ 28.9 µM) | 25 (≈ 57.8 µM) | 12.5 (≈ 28.9 µM) | 12.5 (≈ 28.9 µM) | 3.2 (≈ 7.4 µM)
16 | COc1ccc(SC2=C(Sc3ccc(OC)cc3)C(=O)c3ncncc3C2=O)cc1 | 3.2 (≈ 7.33 µM) | 25 (≈ 57.3 µM) | 3.2 (≈ 7.33 µM) | 25 (≈ 57.3 µM) | 0.8 (≈ 1.83 µM) | 6.3 (≈ 14.4 µM)
17 | O=C1C(Sc2ccc(F)cc2F)=C(Sc2ccc(F)cc2F)C(=O)c2ncncc21 | 12.5 (≈ 27.9 µM) | 6.3 (≈ 14 µM) | 12.5 (≈ 27.9 µM) | 6.3 (≈ 14 µM) | 6.3 (≈ 14 µM) | 1.6 (≈ 3.57 µM)
18 | O=C1C(Sc2ccccc2F)=C(Sc2ccccc2F)C(=O)c2ncncc21 | 12.5 (≈ 30.3 µM) | 6.3 (≈ 15.3 µM) | 12.5 (≈ 30.3 µM) | 6.3 (≈ 15.3 µM) | 12.5 (≈ 30.3 µM) | 1.6 (≈ 3.88 µM)
19 | Cc1cccc(SC2=C(Sc3cccc(C)c3)C(=O)c3ncncc3C2=O)c1 | 25 (≈ 61.8 µM) | 12.5 (≈ 30.9 µM) | 1.6 (≈ 3.96 µM) | 3.2 (≈ 7.91 µM) | 6.3 (≈ 15.6 µM) | 0.8 (≈ 1.98 µM)
20 | O=C1C(Sc2ccccc2)=C(Sc2ccccc2)C(=O)c2ncncc21 | 6.3 (≈ 16.7 µM) | 6.3 (≈ 16.7 µM) | 6.3 (≈ 16.7 µM) | 6.3 (≈ 16.7 µM) | 3.2 (≈ 8.5 µM) | 25 (≈ 66.4 µM)
21 | OC(Cn1cncn1)(Cn1cncn1)c1ccc(F)cc1F [FLUCONAZOLE] | 25 (≈ 81.6 µM) | 6.3 (≈ 20.6 µM) | 25 (≈ 81.6 µM) | 50 (≈ 163 µM) | 25 (≈ 81.6 µM) | 6.3 (≈ 20.6 µM)
22 | CCOC(=O)c1c(N)oc2c1c(Sc1ccc(Br)cc1)c(O)c1ncncc12 | 25 (≈ 54.3 µM) | 25 (≈ 54.3 µM) | 6.3 (≈ 13.7 µM) | 12.5 (≈ 27.2 µM) | 50 (≈ 109 µM) | 3.2 (≈ 6.95 µM)
23 | O=C1C(Sc2ccc(Cl)cc2)=C(Sc2ccc(Cl)cc2)C(=O)c2ncncc21 | 3.2 (≈ 7.19 µM) | 12.5 (≈ 28.1 µM) | 1.6 (≈ 3.59 µM) | 6.3 (≈ 14.1 µM) | 3.2 (≈ 7.19 µM) | 6.3 (≈ 14.1 µM)
24 | CCOC(=O)c1c(N)oc2c1c(Sc1ccc(Cl)cc1)c(O)c1ncncc12 | 50 (≈ 120 µM) | 50 (≈ 120 µM) | 3.2 (≈ 7.69 µM) | 25 (≈ 60.1 µM) | 6.3 (≈ 15.1 µM) | 6.3 (≈ 15.1 µM)
25 | CCOC(=O)c1c(N)oc2c1c(Sc1ccc(F)cc1)c(O)c1ncncc12 | 6.3 (≈ 15.8 µM) | 3.2 (≈ 8.01 µM) | 50 (≈ 125 µM) | 6.3 (≈ 15.8 µM) | 12.5 (≈ 31.3 µM) | 3.2 (≈ 8.01 µM)
26 | O=C1C(Sc2ccc(F)cc2)=C(Sc2ccc(F)cc2)C(=O)c2ncncc21 | 12.5 (≈ 30.3 µM) | 6.3 (≈ 15.3 µM) | 3.2 (≈ 7.76 µM) | 1.6 (≈ 3.88 µM) | 3.2 (≈ 7.76 µM) | 1.6 (≈ 3.88 µM)
